In ChEMBL document CHEMBL1140485, “MexAB-OprM specific efflux pump inhibitors in Pseudomonas aeruginosa. Part 7: highly soluble and in vivo active quaternary ammonium analogue D13-9001, a potential preclinical candidate” (Bioorg Med Chem, 2007):
In brackets after ≈: the same amount, converted by molar mass.

Key:
Pseudomonas aeruginosa [1] = assay: Inhibition of Pseudomonas aeruginosa PAM1723 MexAB-OprM assessed as drug level required to decrease MIC of aztreonam
Procedure, shortened: (§1)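 P. aeruginosa PAM1723 overexpresses MexAB-OprM, with MexCD-OprJ and MexEF-OprN disrupted. The partner antibiotic's MIC was measured with and without inhibitor by NCCLS broth microdilution in Mueller–Hinton broth. Inoculum was 1 × 10⁶ CFU/mL, incubated 18 h at 37 °C, and growth was read visually. The value is the minimum inhibitor concentration that lowers the partner's MIC 8-fold (MPC₈).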

Pseudomonas aeruginosa [2] = assay: Inhibition of Pseudomonas aeruginosa PAM1723 MexAB-OprM assessed as drug level required to decrease MIC of levofloxacin in presence of 0.125% HAS; procedure, shortened: as §1
Pseudomonas aeruginosa [3] = assay: Inhibition of Pseudomonas aeruginosa PAM1723 MexAB-OprM assessed as drug level required to decrease MIC of levofloxacin; procedure, shortened: as §1
[4] = Aqueous solubility at pH 6.8; format: physicochemical; details: buffer
[5] = Drug level in Sprague-Dawley rat serum at 20 mg/kg, iv after 2 hrs; format: ADME, organism-based; parameters: dose 20 mg/kg, route intravenous; details: read-out: Activity
Procedure, shortened: (§2)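 Rats received a 2 h intravenous infusion at 1.25, 5 or 20 mg/kg, given with AZT 1000 mg/kg in 40 mL/kg 0.0005 N NaOH-saline. Blood was drawn at 40, 80 and 120 min into the infusion, then 0.25, 0.5, 1, 2 and 4 h after it ended. Plasma was stored at −20 °C and extracted with MeCN using propranolol as internal standard.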

Rattus norvegicus [6] = assay: Half life in Sprague-Dawley rat at 1.25 mg/kg, iv; format: ADME, organism-based; parameters: dose 1.25 mg/kg, route intravenous; details: in vivo; procedure, shortened: as §2
Rattus norvegicus [7] = assay: Volume of distribution at steady state (0 to infinity) in Sprague-Dawley rat at 1.25 mg/kg, iv; format: ADME, organism-based; parameters: dose 1.25 mg/kg, route intravenous; details: in vivo; procedure, shortened: as §2
[8] = AUC (0 to infinity) in Sprague-Dawley rat at 20 mg/kg, iv; format: ADME, organism-based; parameters: time infinity, dose 20 mg/kg, route intravenous; details: plasma
Procedure, shortened: (§3)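 Rats (SD) given compound by 2 h intravenous infusion with AZT 1000 mg/kg, in 40 mL/kg 0.0005 N NaOH-saline. Blood sampled at 40, 80 and 120 min into infusion and 0.25, 0.5, 1, 2 and 4 h after its end. Plasma stored at −20 °C, spiked with propranolol internal standard, extracted with MeCN and centrifuged before analysis.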

Rattus norvegicus [9] = assay: Half life in Sprague-Dawley rat at 20 mg/kg, iv; format: ADME, organism-based; parameters: dose 20 mg/kg, route intravenous; details: in vivo; procedure, shortened: as §2
Rattus norvegicus [10] = assay: Volume of distribution at steady state (0 to infinity) in Sprague-Dawley rat at 20 mg/kg, iv; format: ADME, organism-based; parameters: dose 20 mg/kg, route intravenous; details: in vivo; procedure, shortened: as §2
Mus musculus = assay: Toxicity in mouse assessed as lethal effect at 100 mg/kg, iv; format: organism-based; parameters: dose 100 mg/kg, route intravenous; details: in vivo
Procedure, shortened: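 Mice received a single intravenous dose at 50 or 100 mg/kg in groups of three. The read-out was the number of deaths per group.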

[11] = Half life in cynomolgus monkey at 5 mg/kg, iv; format: ADME, organism-based, Macaca fascicularis; parameters: dose 5 mg/kg, route intravenous; details: in vivo
Procedure, shortened: (§4)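 Monkeys received a 1 h intravenous infusion at 1 or 5 mg/kg in 10 mL/kg saline. Plasma was processed as for the rat samples: centrifuged, stored at −20 °C, then MeCN extraction with propranolol internal standard.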

[12] = Drug level in cynomolgus monkey serum at 1 mg/kg, iv after 1 hr; format: ADME, organism-based, Macaca fascicularis; parameters: dose 1 mg/kg, route intravenous; details: read-out: Activity; procedure, shortened: as §4
[13] = Clearance (0 to infinity) in cynomolgus monkey at 5 mg/kg, iv; format: ADME, organism-based, Macaca fascicularis; parameters: dose 5 mg/kg, route intravenous; details: in vivo; procedure, shortened: as §4
[14] = AUC (0 to infinity) in cynomolgus monkey at 1 mg/kg, iv; format: ADME, organism-based, Macaca fascicularis; parameters: time infinity, dose 1 mg/kg, route intravenous; details: plasma
Procedure, shortened: (§5)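 Monkeys given compound alone by 1 h intravenous infusion in 10 mL/kg saline. Plasma prepared and analysed as in the rat study: propranolol internal standard, MeCN extraction, centrifugation.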

[15] = Drug level in Sprague-Dawley rat serum at 1.25 mg/kg, iv after 2 hrs; format: ADME, organism-based; parameters: dose 1.25 mg/kg, route intravenous; details: read-out: Activity; procedure, shortened: as §2
[16] = Clearance (0 to infinity) in cynomolgus monkey at 1 mg/kg, iv; format: ADME, organism-based, Macaca fascicularis; parameters: dose 1 mg/kg, route intravenous; details: in vivo; procedure, shortened: as §4
[17] = Drug level in cynomolgus monkey serum at 5 mg/kg, iv after 1 hr; format: ADME, organism-based, Macaca fascicularis; parameters: dose 5 mg/kg, route intravenous; details: read-out: Activity; procedure, shortened: as §4
[18] = AUC (0 to infinity) in cynomolgus monkey at 5 mg/kg, iv; format: ADME, organism-based, Macaca fascicularis; parameters: time infinity, dose 5 mg/kg, route intravenous; details: plasma; procedure, shortened: as §5
[19] = Mean residential time (0 to infinity) in cynomolgus monkey at 1 mg/kg, iv; format: ADME, organism-based, Macaca fascicularis; parameters: dose 1 mg/kg, route intravenous; details: in vivo; procedure, shortened: as §4
Rattus norvegicus [20] = assay: Mean residential time (0 to infinity) in Sprague-Dawley rat at 20 mg/kg, iv; format: ADME, organism-based; parameters: dose 20 mg/kg, route intravenous; details: in vivo; procedure, shortened: as §2
[21] = Volume of distribution at steady state (0 to infinity) in cynomolgus monkey at 5 mg/kg, iv; format: ADME, organism-based, Macaca fascicularis; parameters: dose 5 mg/kg, route intravenous; details: in vivo, read-out: Vdss; procedure, shortened: as §4
Rattus norvegicus [22] = assay: Half life in Sprague-Dawley rat at 5 mg/kg, iv; format: ADME, organism-based; parameters: dose 5 mg/kg, route intravenous; details: in vivo; procedure, shortened: as §2
[23] = Volume of distribution at steady state (0 to infinity) in cynomolgus monkey at 1 mg/kg, iv; format: ADME, organism-based, Macaca fascicularis; parameters: dose 1 mg/kg, route intravenous; details: in vivo, read-out: Vdss; procedure, shortened: as §4
Rattus norvegicus [24] = assay: Volume of distribution at steady state (0 to infinity) in Sprague-Dawley rat at 5 mg/kg, iv; format: ADME, organism-based; parameters: dose 5 mg/kg, route intravenous; details: in vivo; procedure, shortened: as §2
[25] = Drug level in Sprague-Dawley rat serum at 5 mg/kg, iv after 2 hrs; format: ADME, organism-based; parameters: dose 5 mg/kg, route intravenous; details: read-out: Activity; procedure, shortened: as §2
Rattus norvegicus [26] = assay: Mean residential time (0 to infinity) in Sprague-Dawley rat at 5 mg/kg, iv; format: ADME, organism-based; parameters: dose 5 mg/kg, route intravenous; details: in vivo; procedure, shortened: as §2
[27] = AUC (0 to infinity) in Sprague-Dawley rat at 1.25 mg/kg, iv; format: ADME, organism-based; parameters: time infinity, dose 1.25 mg/kg, route intravenous; details: plasma; procedure, shortened: as §3
[28] = Mean residential time (0 to infinity) in cynomolgus monkey at 5 mg/kg, iv; format: ADME, organism-based, Macaca fascicularis; parameters: dose 5 mg/kg, route intravenous; details: in vivo; procedure, shortened: as §4
[29] = Half life in cynomolgus monkey at 1 mg/kg, iv; format: ADME, organism-based, Macaca fascicularis; parameters: dose 1 mg/kg, route intravenous; details: in vivo; procedure, shortened: as §4
Rattus norvegicus [30] = assay: Mean residential time (0 to infinity) in Sprague-Dawley rat at 1.25 mg/kg, iv; format: ADME, organism-based; parameters: dose 1.25 mg/kg, route intravenous; details: in vivo; procedure, shortened: as §2
[31] = AUC (0 to infinity) in Sprague-Dawley rat at 5 mg/kg, iv; format: ADME, organism-based; parameters: time infinity, dose 5 mg/kg, route intravenous; details: plasma; procedure, shortened: as §3

For `CC(C)(C)c1csc(NC(=O)c2ccn3c(=O)c(/C=C/c4nnn[nH]4)c(N4CCC[C@@H](CC(=O)NCC[N+](C)(C)CC(=O)[O-])C4)nc3c2)n1`, the Activity (Pseudomonas aeruginosa [1]) was 4 µg/mL, the Activity (Pseudomonas aeruginosa [2]) was 8 µg/mL and the Activity (Pseudomonas aeruginosa [3]) was 4 µg/mL. For the same molecule, the solubility [4] was 860 µg/mL (≈ 1240 µM).

With `CC(C)(C)c1csc(NC(=O)c2ccn3c(=O)c(/C=C/c4nnn[nH]4)c(N4CCC[C@@H](OC(=O)NCCC[N+](C)(C)CC(=O)[O-])C4)nc3c2)n1` the Activity (Pseudomonas aeruginosa [1]) was 2 µg/mL, the Activity (Pseudomonas aeruginosa [2]) was 4 µg/mL and the Activity (Pseudomonas aeruginosa [3]) was 4 µg/mL. It also gave a solubility [4] of 610 µg/mL (≈ 862 µM).

Work on `CC(C)(C)c1csc(NC(=O)c2ccn3c(=O)c(/C=C/c4nnn[nH]4)c(N4CCC[C@@H](OC(N)=O)C4)nc3c2)n1` yielded an Activity (Pseudomonas aeruginosa [1]) of less than 0.25 µg/mL, an Activity (Pseudomonas aeruginosa [2]) of 2 µg/mL and an Activity (Pseudomonas aeruginosa [3]) of 0.5 µg/mL. For the same molecule, the solubility [4] was 9.2 µg/mL (≈ 16.3 µM).

Molecule `CC(C)(C)c1csc(NC(=O)c2ccn3c(=O)c(/C=C/c4nnn[nH]4)c(N4CCC[C@H](OC(=O)NCC[N+](C)(C)C)C4)nc3c2)n1` has a solubility [4] of 547 µg/mL.

For `CC(C)(C)c1csc(NC(=O)c2ccn3c(=O)c(/C=C/c4nnn[nH]4)c(N4CCC[C@@H](OC(=O)NCC[N+](C)(C)CC(=O)[O-])C4)nc3c2)n1`, the Activity (Pseudomonas aeruginosa [1]) was 2 µg/mL, the concentration at 2 h [5] was 8040 ng/mL and the t1/2 (Rattus norvegicus [6]) was 13.8 min. For the same molecule, the Vdss (Rattus norvegicus [7]) was 3.049 L/kg, the AUC(0-inf) [8] was 14200 ng·h/mL and the t1/2 (Rattus norvegicus [9]) was 15 min. The Vdss (Rattus norvegicus [10]) was 1.71 L/kg, the Activity (Mus musculus) was “Non-toxic” and the half-life [11] was 24.6 min. The concentration at 1 h [12] was 1220 ng/mL, the clearance [13] was 10.7 mL/min/kg and the AUC(0-inf) [14] was 1490 ng·h/mL. It also gave an Activity (Pseudomonas aeruginosa [2]) of 4 µg/mL, a concentration at 2 h [15] of 262 ng/mL and a clearance [16] of 11.2 mL/min/kg. It also gave a concentration at 1 h [17] of 7640 ng/mL, an AUC(0-inf) [18] of 7890 ng·h/mL and an MRT inf [19] of 36.8 min. For the same molecule, the MRT (Rattus norvegicus [20]) was 72.9 min, the Activity (Pseudomonas aeruginosa [3]) was 2 µg/mL and the Vd [21] was 0.4 L/kg. The t1/2 (Rattus norvegicus [22]) was 10.8 min, the solubility [4] was 747 µg/mL (≈ 1080 µM) and the Vd [23] was 0.414 L/kg. For the same molecule, the Vdss (Rattus norvegicus [24]) was 1.712 L/kg, the concentration at 2 h [25] was 1840 ng/mL and the MRT (Rattus norvegicus [26]) was 72.54 min. The AUC(0-inf) [27] was 486 ng·h/mL, the MRT inf [28] was 37.5 min and the half-life [29] was 16.8 min. The MRT (Rattus norvegicus [30]) was 71.16 min and the AUC(0-inf) [31] was 3530 ng·h/mL.
